# Results: ChEMBL document CHEMBL5705905, “Pharmacological targeting of kinases MST1 and MST2 augments tissue repair and regeneration” (Sci Transl Med, 2016)
# The source made the active and inactive calls. The calls are words filed in the database; no cut-off is given here.
# Columns and labels:
# [1] = target: 5'-AMP-activated protein kinase catalytic subunit alpha-1 (Homo sapiens) (UniProt Q13131); test: Inhibition of AMPK-alpha1 (unknown origin) assessed as remaining activity at 1 uM by Kinome scan method relative to control
# How it was run: (§1)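 Active-site-dependent competition-binding (KINOMEscan) panel of 468 kinases, test compound at 1 μM (from a 10 mM DMSO stock). Read-out is ctrl% = (test signal − positive control signal)/(negative control signal − positive control signal) × 100. DMSO is the negative control (100%) and a control compound is the positive control (0%). Lower ctrl% means tighter binding.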
# [2] = target: 5'-AMP-activated protein kinase catalytic subunit alpha-2 (Homo sapiens) (UniProt P54646); test: Inhibition of AMPK-alpha2 (unknown origin) assessed as remaining activity at 1 uM by Kinome scan method relative to control; how it was run: as §1
# [3] = target: Dual specificity protein kinase CLK3 (Homo sapiens) (UniProt P49761); test: Inhibition of CLK3 (unknown origin) assessed as remaining activity at 1 uM by Kinome scan method relative to control
# Dual specificity protein kinase CLK3 (Homo sapiens), sequence (P49761 whole entry, looked up): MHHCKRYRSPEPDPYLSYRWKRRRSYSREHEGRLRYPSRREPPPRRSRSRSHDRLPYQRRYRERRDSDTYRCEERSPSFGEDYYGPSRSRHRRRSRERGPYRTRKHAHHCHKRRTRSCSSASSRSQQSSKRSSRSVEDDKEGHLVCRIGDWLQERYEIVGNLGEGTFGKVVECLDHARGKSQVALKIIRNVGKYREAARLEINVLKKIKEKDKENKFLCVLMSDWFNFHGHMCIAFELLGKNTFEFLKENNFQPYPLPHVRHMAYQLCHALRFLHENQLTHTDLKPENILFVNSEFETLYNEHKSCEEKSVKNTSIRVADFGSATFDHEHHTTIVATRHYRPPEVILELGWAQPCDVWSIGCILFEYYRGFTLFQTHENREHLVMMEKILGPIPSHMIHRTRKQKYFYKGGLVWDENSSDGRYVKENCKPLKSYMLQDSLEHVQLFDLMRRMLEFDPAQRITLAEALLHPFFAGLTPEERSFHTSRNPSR
# How it was run: (§2)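 Active-site-dependent competition-binding profiling (KINOMEscan) at 1 μM against a 468-kinase panel; compound supplied from a 10 mM DMSO stock. Read-out is ctrl% = (test signal − positive control signal)/(negative control signal − positive control signal) × 100. DMSO is the negative control (100%) and a control compound the positive control (0%). Lower ctrl% means tighter binding.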
# [4] = target: Casein kinase I isoform gamma-2 (Homo sapiens) (UniProt P78368); test: Inhibition of CSNK1G2 (unknown origin) assessed as remaining activity at 1 uM by Kinome scan method relative to control; how it was run: as §2
# Casein kinase I isoform gamma-2 (Homo sapiens), sequence (P78368 whole entry, looked up, canonical isoform): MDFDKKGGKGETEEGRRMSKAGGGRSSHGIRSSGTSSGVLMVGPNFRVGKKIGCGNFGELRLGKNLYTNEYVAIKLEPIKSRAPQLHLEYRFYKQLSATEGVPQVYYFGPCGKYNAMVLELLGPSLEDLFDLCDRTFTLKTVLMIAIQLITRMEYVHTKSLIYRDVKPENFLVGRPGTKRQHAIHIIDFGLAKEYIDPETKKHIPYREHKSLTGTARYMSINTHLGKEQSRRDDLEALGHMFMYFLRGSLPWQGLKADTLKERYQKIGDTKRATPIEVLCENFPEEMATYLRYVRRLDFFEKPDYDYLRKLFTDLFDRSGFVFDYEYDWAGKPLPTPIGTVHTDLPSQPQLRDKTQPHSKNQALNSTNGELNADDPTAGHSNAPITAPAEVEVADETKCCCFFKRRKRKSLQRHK
# [5] = target: Serine/threonine-protein kinase DCLK2 (Homo sapiens) (UniProt Q8N568); test: Inhibition of DCAMKL2 (unknown origin) assessed as remaining activity at 1 uM by Kinome scan method relative to control
# [6] = target: Myotonin-protein kinase (Homo sapiens) (UniProt Q09013); test: Inhibition of DMPK (unknown origin) assessed as remaining activity at 1 uM by Kinome scan method relative to control
# [7] = tested on: Epidermal growth factor receptor (Homo sapiens), P00533 [UNDEFINED MUTATION]; test: Inhibition of EGFR L747-T751del/Sins mutant (unknown origin) assessed as remaining activity at 1 uM by Kinome scan method relative to control
# Epidermal growth factor receptor (Homo sapiens), P00533 [UNDEFINED MUTATION], sequence (P00533 whole entry, looked up, stated change not applied): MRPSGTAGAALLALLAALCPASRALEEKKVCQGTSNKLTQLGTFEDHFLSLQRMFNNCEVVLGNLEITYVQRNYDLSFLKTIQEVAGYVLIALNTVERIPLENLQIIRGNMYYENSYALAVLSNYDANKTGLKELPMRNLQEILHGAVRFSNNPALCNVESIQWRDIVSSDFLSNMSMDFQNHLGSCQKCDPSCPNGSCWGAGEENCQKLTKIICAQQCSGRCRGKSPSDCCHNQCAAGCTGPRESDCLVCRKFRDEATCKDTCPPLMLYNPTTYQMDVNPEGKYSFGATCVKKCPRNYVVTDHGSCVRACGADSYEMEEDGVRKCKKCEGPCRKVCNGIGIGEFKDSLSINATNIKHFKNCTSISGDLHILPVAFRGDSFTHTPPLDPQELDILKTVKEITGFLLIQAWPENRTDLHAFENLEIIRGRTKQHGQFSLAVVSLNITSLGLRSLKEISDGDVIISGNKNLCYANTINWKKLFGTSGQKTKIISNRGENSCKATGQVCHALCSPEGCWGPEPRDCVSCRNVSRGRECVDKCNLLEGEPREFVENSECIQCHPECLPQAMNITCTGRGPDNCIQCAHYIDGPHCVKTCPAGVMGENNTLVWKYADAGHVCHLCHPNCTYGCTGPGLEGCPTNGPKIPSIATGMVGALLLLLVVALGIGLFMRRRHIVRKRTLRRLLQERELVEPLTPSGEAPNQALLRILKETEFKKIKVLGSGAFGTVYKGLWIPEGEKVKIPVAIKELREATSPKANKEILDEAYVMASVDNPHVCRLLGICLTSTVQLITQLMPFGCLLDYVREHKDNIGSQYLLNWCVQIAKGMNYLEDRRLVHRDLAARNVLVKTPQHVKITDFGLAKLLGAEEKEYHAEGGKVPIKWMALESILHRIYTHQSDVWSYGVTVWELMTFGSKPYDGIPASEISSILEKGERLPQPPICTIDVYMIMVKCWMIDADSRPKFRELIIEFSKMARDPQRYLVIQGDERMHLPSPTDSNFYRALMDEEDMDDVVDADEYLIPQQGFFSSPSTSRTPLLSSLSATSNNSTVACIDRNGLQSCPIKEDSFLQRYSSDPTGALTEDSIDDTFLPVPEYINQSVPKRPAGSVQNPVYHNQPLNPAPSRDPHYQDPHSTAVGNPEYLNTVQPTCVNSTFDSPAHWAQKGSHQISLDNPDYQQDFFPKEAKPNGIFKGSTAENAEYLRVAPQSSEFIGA
# [8] = target: Fibroblast growth factor receptor 3 (Homo sapiens) (UniProt P22607); test: Inhibition of FGFR3 (unknown origin) assessed as remaining activity at 1 uM by Kinome scan method relative to control
# [9] = target: G protein-coupled receptor kinase 3 (Homo sapiens) (UniProt P35626); test: Inhibition of GRK3 (unknown origin) assessed as remaining activity at 1 uM by Kinome scan method relative to control
# [10] = target: Rhodopsin kinase GRK7 (Homo sapiens) (UniProt Q8WTQ7); test: Inhibition of GRK7 (unknown origin) assessed as remaining activity at 1 uM by Kinome scan method relative to control
# [11] = tested on: Mast/stem cell growth factor receptor Kit (Homo sapiens), P10721 [L576P]; test: Inhibition of KIT L576P mutant (unknown origin) assessed as remaining activity at 1 uM by Kinome scan method relative to control
# [12] = target: Mitogen-activated protein kinase kinase kinase 13 (Homo sapiens) (UniProt O43283); test: Inhibition of LZK (unknown origin) assessed as remaining activity at 1 uM by Kinome scan method relative to control
# [13] = target: MAP/microtubule affinity-regulating kinase 4 (Homo sapiens) (UniProt Q96L34); test: Inhibition of MARK4 (unknown origin) assessed as remaining activity at 1 uM by Kinome scan method relative to control
# MAP/microtubule affinity-regulating kinase 4 (Homo sapiens), sequence (Q96L34 whole entry): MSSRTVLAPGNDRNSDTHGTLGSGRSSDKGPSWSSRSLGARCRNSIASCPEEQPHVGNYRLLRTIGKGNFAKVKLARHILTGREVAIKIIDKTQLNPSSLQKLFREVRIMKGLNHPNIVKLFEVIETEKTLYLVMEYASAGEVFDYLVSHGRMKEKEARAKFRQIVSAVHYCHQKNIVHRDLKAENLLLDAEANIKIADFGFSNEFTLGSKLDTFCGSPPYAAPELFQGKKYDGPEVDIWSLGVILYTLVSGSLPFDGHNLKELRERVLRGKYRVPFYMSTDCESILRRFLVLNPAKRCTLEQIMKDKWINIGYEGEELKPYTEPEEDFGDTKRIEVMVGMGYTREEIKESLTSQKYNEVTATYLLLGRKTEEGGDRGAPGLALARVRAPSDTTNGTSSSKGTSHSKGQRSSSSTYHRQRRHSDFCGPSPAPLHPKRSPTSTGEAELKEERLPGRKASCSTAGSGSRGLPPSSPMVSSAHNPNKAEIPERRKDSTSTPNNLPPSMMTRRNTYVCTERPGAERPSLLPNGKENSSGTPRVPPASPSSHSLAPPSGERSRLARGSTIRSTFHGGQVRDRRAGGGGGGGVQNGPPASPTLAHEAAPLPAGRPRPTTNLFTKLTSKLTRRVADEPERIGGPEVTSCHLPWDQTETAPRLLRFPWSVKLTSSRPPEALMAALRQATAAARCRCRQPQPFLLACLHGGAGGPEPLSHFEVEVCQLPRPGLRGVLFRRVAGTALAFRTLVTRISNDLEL
# [14] = tested on: Hepatocyte growth factor receptor (Homo sapiens), P08581 [Y1235D]; test: Inhibition of MET Y1235D mutant (unknown origin) assessed as remaining activity at 1 uM by Kinome scan method relative to control
# [15] = target: Serine/threonine-protein kinase Nek11 (Homo sapiens) (UniProt Q8NG66); test: Inhibition of NEK11 (unknown origin) assessed as remaining activity at 1 uM by Kinome scan method relative to control
# [16] = target: 3-phosphoinositide-dependent protein kinase 1 (Homo sapiens) (UniProt O15530); test: Inhibition of PDPK1 (unknown origin) assessed as remaining activity at 1 uM by Kinome scan method relative to control
# [17] = target: Dual serine/threonine and tyrosine protein kinase (Homo sapiens) (UniProt Q6XUX3); test: Inhibition of RIPK5 (unknown origin) assessed as remaining activity at 1 uM by Kinome scan method relative to control
# [18] = target: Uncharacterized serine/threonine-protein kinase SBK3 (Homo sapiens) (UniProt P0C264); test: Inhibition of SgK110 (unknown origin) assessed as remaining activity at 1 uM by Kinome scan method relative to control
# [19] = target: TGF-beta receptor type-2 (Homo sapiens) (UniProt P37173); test: Inhibition of TGFBR2 (unknown origin) assessed as remaining activity at 1 uM by Kinome scan method relative to control
# [20] = target: Serine/threonine-protein kinase DCLK1 (Homo sapiens, UniProt O15075); test: Binding affinity to DCAMKL1 (unknown origin) assessed as dissociation constant
# [21] = target: Non-receptor tyrosine-protein kinase TYK2 (Homo sapiens, UniProt P29597); test: Binding affinity to TYK2 JH1domain-catalytic (unknown origin) assessed as dissociation constant
# Non-receptor tyrosine-protein kinase TYK2, sequence (P29597 whole entry): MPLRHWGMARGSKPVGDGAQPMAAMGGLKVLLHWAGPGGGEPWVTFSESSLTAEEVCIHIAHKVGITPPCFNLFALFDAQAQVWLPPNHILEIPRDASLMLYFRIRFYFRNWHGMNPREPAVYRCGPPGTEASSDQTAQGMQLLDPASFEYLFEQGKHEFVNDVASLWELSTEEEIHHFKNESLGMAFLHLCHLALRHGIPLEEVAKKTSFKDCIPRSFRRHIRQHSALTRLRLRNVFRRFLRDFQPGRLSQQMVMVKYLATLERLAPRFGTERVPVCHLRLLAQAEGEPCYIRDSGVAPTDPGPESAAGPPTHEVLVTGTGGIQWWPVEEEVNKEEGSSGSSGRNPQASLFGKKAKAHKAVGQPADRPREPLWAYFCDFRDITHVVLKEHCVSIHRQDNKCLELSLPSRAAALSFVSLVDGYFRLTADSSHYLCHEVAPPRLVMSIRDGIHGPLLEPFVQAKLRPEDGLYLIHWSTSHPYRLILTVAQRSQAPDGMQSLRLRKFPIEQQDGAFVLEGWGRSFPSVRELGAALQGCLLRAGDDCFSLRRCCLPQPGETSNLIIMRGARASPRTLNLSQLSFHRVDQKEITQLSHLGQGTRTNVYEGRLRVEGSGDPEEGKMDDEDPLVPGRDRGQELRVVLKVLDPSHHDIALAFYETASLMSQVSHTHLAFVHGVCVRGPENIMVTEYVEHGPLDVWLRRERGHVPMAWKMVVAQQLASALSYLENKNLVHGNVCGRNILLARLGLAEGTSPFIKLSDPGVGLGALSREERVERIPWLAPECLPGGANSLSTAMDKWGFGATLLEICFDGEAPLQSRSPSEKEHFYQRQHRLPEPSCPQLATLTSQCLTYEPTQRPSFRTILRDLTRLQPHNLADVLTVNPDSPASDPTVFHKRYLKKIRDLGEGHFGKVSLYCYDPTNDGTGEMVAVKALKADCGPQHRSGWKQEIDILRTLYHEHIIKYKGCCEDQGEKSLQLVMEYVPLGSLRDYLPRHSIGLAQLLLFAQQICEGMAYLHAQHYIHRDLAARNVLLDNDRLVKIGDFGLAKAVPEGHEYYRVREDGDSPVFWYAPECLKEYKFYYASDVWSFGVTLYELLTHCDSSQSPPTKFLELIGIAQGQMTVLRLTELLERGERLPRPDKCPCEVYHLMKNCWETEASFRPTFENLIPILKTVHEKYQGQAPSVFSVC
# Aurora kinase A = Aurora kinase A (Homo sapiens, UniProt O14965); test: Inhibition of AURKA (unknown origin) in presence of ATP by enzymatic assay
# Aurora kinase A, sequence (O14965 whole entry): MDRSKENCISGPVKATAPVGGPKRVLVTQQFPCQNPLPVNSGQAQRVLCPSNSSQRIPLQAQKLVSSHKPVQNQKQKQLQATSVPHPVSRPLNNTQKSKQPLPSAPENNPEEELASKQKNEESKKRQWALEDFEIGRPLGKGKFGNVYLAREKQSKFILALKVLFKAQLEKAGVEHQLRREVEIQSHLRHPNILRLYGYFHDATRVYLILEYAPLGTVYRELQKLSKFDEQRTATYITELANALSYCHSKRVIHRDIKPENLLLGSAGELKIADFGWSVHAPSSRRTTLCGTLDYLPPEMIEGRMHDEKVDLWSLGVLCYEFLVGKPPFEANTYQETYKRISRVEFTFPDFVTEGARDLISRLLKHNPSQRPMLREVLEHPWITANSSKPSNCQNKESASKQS
# [22] = target: Mitogen-activated protein kinase kinase kinase 2 (Homo sapiens, UniProt Q9Y2U5); test: Inhibition of MAP3K2 (unknown origin) in presence of ATP by enzymatic assay
# Mitogen-activated protein kinase kinase kinase 2, sequence (Q9Y2U5 whole entry): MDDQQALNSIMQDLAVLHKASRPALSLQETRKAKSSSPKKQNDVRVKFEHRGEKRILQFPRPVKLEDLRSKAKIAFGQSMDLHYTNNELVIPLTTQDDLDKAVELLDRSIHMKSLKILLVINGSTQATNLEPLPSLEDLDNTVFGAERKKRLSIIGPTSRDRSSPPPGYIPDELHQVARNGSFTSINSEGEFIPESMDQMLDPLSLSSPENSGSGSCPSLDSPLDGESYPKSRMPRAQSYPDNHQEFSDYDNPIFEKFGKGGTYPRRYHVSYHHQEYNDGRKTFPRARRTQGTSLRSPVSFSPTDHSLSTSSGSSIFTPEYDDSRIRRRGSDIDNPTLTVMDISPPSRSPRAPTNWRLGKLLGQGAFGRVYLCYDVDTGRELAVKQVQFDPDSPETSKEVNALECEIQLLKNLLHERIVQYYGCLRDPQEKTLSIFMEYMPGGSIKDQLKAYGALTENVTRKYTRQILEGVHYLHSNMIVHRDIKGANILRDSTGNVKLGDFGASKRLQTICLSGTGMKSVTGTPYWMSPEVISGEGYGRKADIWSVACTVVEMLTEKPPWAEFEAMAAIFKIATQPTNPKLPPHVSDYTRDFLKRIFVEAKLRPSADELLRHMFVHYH
# RAW264.7 = test: Inhibition of MST1/2 (unknown origin) in mouse RAW264.7 cells assessed as H2O2 stimulated MST1/2 autophosphorylation level at 1 to 3 uM by immunoblot analysis; assay type: cell-based; details: dose 1-3 µM
# [23] = Acute toxicity in mouse assessed as increase in liver/body weight ratio at 1 mg/kg,ip administrated once a daily for 3 weeks relative to control; assay type: organism-based; details: in vivo, 504 h
# How it was run: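 Postnatal mice dosed from 10 days of age with vehicle or 1 mg/kg once per day for 21 days (3 weeks). Vehicle is 0.1% citric acid aqueous solution containing 20% Kolliphor HS 15. Liver sections stained with H&E and by IHC for CK19 and BrdU, with positive cells quantified (n = 3). Liver/body weight ratio recorded (n = 4). Values are means ± SD versus vehicle, Student's t test.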
# Mus musculus = test: Protection against Mst1fl/fl Mst2fl/fl-Alb-Cre double knockout mouse assessed as Ki67-positive cells at 1 mg/kg, ip administrated twice a day for 2 days measured after 36 hrs by immunohistochemical staining; assay type: functional, organism-based; details: Liver, time 2.0 day
structure (smiles),measurement,setting,value
CN1C(=O)c2sccc2N(C)c2nc(Nc3ccc(S(N)(=O)=O)cc3)ncc21,Activity,[1],100%
same,Activity,[2],100%
same,Activity,[3],85%
same,Activity,[4],100%
same,Activity,[5],84%
same,Activity,[6],100%
same,Activity,[7],67%
same,Activity,[8],98%
same,Activity,[9],87%
same,Activity,[10],74%
same,Activity,[11],75%
same,Activity,[12],86%
same,Activity,[13],100%
same,Activity,[14],83%
same,Activity,[15],100%
same,Activity,[16],100%
same,Activity,[17],45%
same,Activity,[18],100%
same,Activity,[19],100%
same,Kd,[20],25 nM
same,Kd,[21],5 nM
same,IC50,Aurora kinase A,19.4 nM
same,IC50,[22],79.6 nM
same,inhibition,RAW264.7,Active
same,Activity,[23],15%
same,Activity,Mus musculus,inactive
